What was measured:
Format in all cases: functional
[1] = species: Mus musculus; experiment: Anticancer activity measured as the number of survivors of the total treated mice with P-388 leukemia at 30 days.
How it was run: (§1)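 BDF1 or CDF1 mice given 10^6 ascitic P-388 leukemia cells ip, then treated ip on days 1, 5 and 9. Cures are survivors over total treated at 30 days.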

[2] = tested on: Mus musculus; experiment: Percent increase in median life span of BDF1 mice with P-388 leukemia at dose 300 mg/kg administered intraperitoneally; details: BDF1, P388, ip, route intraperitoneal
[3] = tested on: Mus musculus; experiment: Percent increase in median life span of BDF1 mice with B-16 melanoma at dose 300 mg/kg administered intraperitoneally; details: BDF1, B16, ip, route intraperitoneal
How it was run: (§2)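 BDF1 mice were implanted ip with a homogenate from 0.05 g of B-16 melanoma. Ip dosing ran on days 1-9, starting 24 h after implant, in dose-response studies following NCI protocols. The read-out was percent increase in life span (ILS). T/C ≥125% was taken as significant.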

[4] = tested on: Mus musculus; experiment: Percent increase in median life span of BDF1 mice with P-388 leukemia at dose 5 mg/kg administered intraperitoneally; details: BDF1, P388, ip, route intraperitoneal
[5] = tested on: Mus musculus; experiment: Percent increase in median life span of BDF1 mice with B-16 melanoma at dose 0.8 mg/kg administered intraperitoneally; details: BDF1, B16, ip, route intraperitoneal; how it was run: as §2
[6] = species: Mus musculus; experiment: Cures is the number of survivors of the total treated mice (6) with P-388 leukemia, at 60 days.
[7] = species: Mus musculus; experiment: Cures is the number of survivors of the total treated mice (20) with B-16 melanoma, at 60 days.
How it was run: (§3)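 BDF1 mice were implanted ip with a homogenate from 0.05 g of B-16 melanoma and dosed ip on days 1-9. Cures are survivors over total at 60 days.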

[8] = species: Mus musculus; experiment: Number of survivors of the total treated mice with B-16 melanoma, at 60 days.; how it was run: as §3
[9] = tested on: Mus musculus; experiment: Percent increase in median life span of BDF1 mice with B-16 melanoma at dose 3.00 mg/kg administered intraperitoneally; details: BDF1, B16, ip, route intraperitoneal; how it was run: as §2
[10] = tested on: Mus musculus; experiment: Percent increase in median life span of BDF1 mice with P-388 leukemia at dose 6.25 mg/kg administered intraperitoneally; details: BDF1, P388, ip, route intraperitoneal
[11] = tested on: Mus musculus; experiment: Percent increase in median life span of BDF1 mice with B-16 melanoma at dose 6.25 mg/kg administered intraperitoneally; 1-9 days of ip treatment relative to tumor inoculation; details: BDF1, B16, ip, route intraperitoneal; how it was run: as §2
[12] = tested on: Mus musculus; experiment: Percent increase in median life span of BDF1 mice with advanced B-16 melanoma at dose 12.5 mg/kg administered intraperitoneally; 5, 9, 13 days of ip treatment relative to tumor inoculation; details: BDF1, B16, ip, 312 h, route intraperitoneal
[13] = species: Mus musculus; experiment: Cures is the number of survivors of the total treated mice (12) with P-388 leukemia, at 30 days.; how it was run: as §1
[14] = tested on: Mus musculus; experiment: Percent increase in median life span of BDF1 mice with P-388 leukemia at dose 12.5 mg/kg administered intraperitoneally; range 90-100%; range 90-100%, 1, 5, 9 days of ip treatment relative to tumor inoculation; details: BDF1, P388, ip, 216 h, route intraperitoneal
How it was run: (§4)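 BDF1 or CDF1 mice given 10^6 ascitic leukemia cells ip, then dosed ip on days 1, 5 and 9. Read-out is percent increase in life span versus untreated controls. Cures were scored as survivors/total at 30 days; when cures reached 50% or more, the run was extended until a specific ILS could be calculated. T/C ≥125% counted as significant.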

[15] = species: Mus musculus; experiment: Cures is the number of survivors of the total treated mice (6) with L-1210 leukemia, at 30 days.
[16] = species: Mus musculus; experiment: Cures is the number of survivors of the total treated mice (10) with B-16 melanoma, at 60 days.; how it was run: as §3
[17] = species: Mus musculus; experiment: Cures is the number of survivors of the total treated mice (10) with Colon 26, at 60 days.
[18] = tested on: Mus musculus; experiment: Percent increase in median life span of BDF1 mice with L-1210 leukemia at dose 3.1 mg/kg administered intraperitoneally; 1, 5, 9 days of ip treatment relative to tumor inoculation; details: BDF1, L1210, ip, 216 h, route intraperitoneal; how it was run: as §4
[19] = tested on: Mus musculus; experiment: Percent increase in median life span of BDF1 mice with Colon 26 at dose 6.2 mg/kg administered intraperitoneally; 1, 5, 9 days of ip treatment relative to tumor inoculation; details: BDF1, Colon 26, ip, 216 h, route intraperitoneal
[20] = species: Mus musculus; experiment: Cures is the number of survivors of the total treated mice (10) with advanced B-16 melanoma, at 30 days.
[21] = tested on: Mus musculus; experiment: Percent increase in median life span of BDF1 mice with P-388 leukemia at dose 18.8 mg/kg administered intraperitoneally; details: BDF1, P388, ip, route intraperitoneal
[22] = species: Mus musculus; experiment: Cures is the number of survivors of the total treated mice (9) with P-388 leukemia, at 30 days.; how it was run: as §1
[23] = tested on: Mus musculus; experiment: Percent increase in median life span of BDF1 mice with B-16 melanoma at dose 1.5 mg/kg administered intraperitoneally; details: BDF1, B16, ip, route intraperitoneal; how it was run: as §2
[24] = tested on: Mus musculus; experiment: Percent increase in median life span of BDF1 mice with P-388 leukemia at dose 12.5 mg/kg administered intraperitoneally; details: BDF1, P388, ip, route intraperitoneal
[25] = species: Mus musculus; experiment: Cures is the number of survivors of the total treated mice (8) with Colon 26, at 60 days.
[26] = tested on: Mus musculus; experiment: Percent increase in median life span of BDF1 mice with Colon 26 at dose 12.5 mg/kg administered intraperitoneally; 1, 5, 9 days of ip treatment relative to tumor inoculation; details: BDF1, Colon 26, ip, 216 h, route intraperitoneal
[27] = tested on: Mus musculus; experiment: Percent increase in median life span of BDF1 mice with advanced L-1210 leukemia administered intraperitoneally; treatment day +2 ip
[28] = tested on: Mus musculus; experiment: Percent increase in median life span of BDF1 mice with B-16 melanoma at dose 6 mg/kg administered intraperitoneally; range 100-167; 1-9 days of ip treatment relative to tumor inoculation; details: BDF1, B16, ip, route intraperitoneal; how it was run: as §2
[29] = species: Mus musculus; experiment: Cures is the number of survivors of the total treated mice (6) with P-388 leukemia, at 30 days.; how it was run: as §1
[30] = tested on: Mus musculus; experiment: Percent increase in median life span of BDF1 mice with P-388 leukemia at dose 50 mg/kg administered intraperitoneally; range 25-91%; range 25-91%, 1, 5, 9 days of ip treatment relative to tumor inoculation; details: BDF1, P388, ip, 216 h, route intraperitoneal; how it was run: as §4
[31] = species: Mus musculus; experiment: Cures is the number of survivors of the total treated animals (12 mice) with P-388 leukemia, at 30 days.; how it was run: as §1
[32] = tested on: Mus musculus; experiment: Percent increase in median life span of BDF1 mice with advanced P-388 leukemia at dose 25 mg/kg administered intraperitoneally; 4, 8, 12 days of ip treatment relative to tumor inoculation; details: P388, ip, 288 h, route intraperitoneal

## N/C(S)=N/N=C/c1c2ccccc2c(/C=N/N=C(\N)S)c2ccccc12
[1]
  Cures: 0
[2]
  ILS at 300 mg/kg: 71%
[3]
  ILS at 300 mg/kg: 0%

## COc1cccc2c1C(=O)c1c(O)c3c(c(O)c1C2=O)C[C@@](O)(C(=O)CO)C[C@@H]3O[C@H]1C[C@H](N)[C@H](O)[C@H](C)O1 [DOXORUBICIN]
[4]
  ILS at 5 mg/kg: 159%
[5]
  ILS at 0.8 mg/kg: 275%
[6]
  Cures: 1
[7]
  Cures: 18

## Br.Br.CN(C)CC/N=C(\S)N/N=C/c1c2ccccc2c(/C=N/N/C(S)=N/CCN(C)C)c2ccccc12
[1]
  Cures: 0
[8]
  Cures: 0
[9]
  ILS at 3 mg/kg: 47%
[10]
  ILS at 6.25 mg/kg: 106%

## Cl.Cl.Clc1ccc2c(/C=N/NC3=NCCN3)c3ccccc3c(/C=N/NC3=NCCN3)c2c1
[11]
  ILS at 6.25 mg/kg: 206%
[12]
  ILS at 12.5 mg/kg: 32%
[13]
  Cures: 2
[14]
  ILS at 12.5 mg/kg: 95%
[15]
  Cures: 0
[16]
  Cures: 4
[17]
  Cures: 1
[18]
  ILS at 3.1 mg/kg: 37%
[19]
  ILS at 6.2 mg/kg: 100%
[20]
  Cures: 0

## Cc1ccc(C)c2c(/C=N/NC3=NCCN3)c3ccccc3c(/C=N/NC3=NCCN3)c12.Cl.Cl
[1]
  Cures: 0
[8]
  Cures: 0
[21]
  ILS at 18.8 mg/kg: 57%

## C(=N\NC1=NCC2(CC2)CN1)/c1c2ccccc2c(/C=N/NC2=NCC3(CC3)CN2)c2ccccc12.Cl.Cl
[22]
  Cures: 1
[23]
  ILS at 1.5 mg/kg: 127%
[16]
  Cures: 4
[24]
  ILS at 12.5 mg/kg: 100%

## Cl.Cl.N=C(NCc1ccco1)N/N=C/c1c2ccccc2c(/C=N/NC(=N)NCc2ccco2)c2ccccc12
[25]
  Cures: 0
[26]
  ILS at 12.5 mg/kg: 109%
[27]
  ILS: <25%
[7]
  Cures: 6
[28]
  ILS at 6 mg/kg: 167%
[29]
  Cures: 0
[30]
  ILS at 50 mg/kg: 91%
[31]
  Cures: 0
[32]
  ILS at 25 mg/kg: 56%

— ChEMBL document CHEMBL1122207, “Antitumor agents. 2. Bisguanylhydrazones of anthracene-9,10-dicarboxaldehydes” (1982)
